# Experimental data taken from publication PMC4931877 (The Journal of Pharmacology and Experimental Therapeutics, 2016).
# pIC50: −log10 of the molar value.
# What was measured:
# [1] = system: brain and CSF Aβ42 and Aβ40; details: dogs; ref Toyn et al., 2016; cited from earlier work
# CYP3A4 [2] = biological target: T1, CYP3A4 (Homo sapiens, UniProt P08684); experiment: Preclinical CYP3A4 time-dependent inhibition, induction and metabolism; assay type: in vitro ADME
# [3] = MAD study plasma pharmacokinetics; assay type: in vivo, human; details: for half-life / concentration at 24 h / Cmax: human, plasma, oral; for concentration at 24 h: C24 GM (CV%); for Cmax: Cmax GM (CV%)
# Summary of the method: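 EDTA plasma was sampled at 0–24 h postdose on days 1 and 14, intensively on day 28, and at trough on days 5–25. Drug was measured by validated LC-MS/MS. Parameters are noncompartmental, with trapezoidal and log-trapezoidal AUC. Half-life is ln2/k from a least-squares terminal slope on days 14 and 28.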
# CYP3A4 [4] = biological target: T1, CYP3A4; experiment: Plasma 4βHC biomarker of CYP3A4 in the MAD study; assay type: in vivo; details: any treatment cohort of the MAD study
# Summary of the method: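 During once-daily multiple dosing, plasma 4β-hydroxycholesterol was quantified by validated LC-MS/MS (LLOQ 2 ng/ml for 50 μl plasma). 4α-Hydroxycholesterol and total cholesterol were measured as normalisation factors.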
# [5] = SAD study plasma pharmacokinetics; assay type: in vivo, human; details: for Cmax / AUC(0-t) / AUC(0-inf) / half-life: human, plasma, oral; for Cmax: Cmax GM (CV%); for AUC(0-t): AUC0–t GM (CV%); for AUC(0-inf): AUC0–∞ GM (CV%)
# Summary of the method: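 Young subjects (8 per panel, 3:1 active:placebo) received single oral 10–1200 mg doses as solution or capsule; elderly subjects received 900 mg. Panel 4 was dosed fasted, after a high-fat meal, or 2 h after 40 mg famotidine. Plasma drug was measured by validated LC-MS/MS with noncompartmental analysis.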
# CSF Aβ peptides [6] = experiment: SAD study pharmacodynamic effects on CSF Aβ peptides; assay type: in vivo, human
# Summary of the method: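 After a single oral dose, CSF was drawn by lumbar cannulation at −1 to 24 h postdose, with predose samples taken at 7–10 AM, and stored at −80°C in polypropylene. Aβ38/40/42 and total Aβ were measured by MSD immunoassay and Aβ37 by 6E10 sandwich immunoassay, in duplicate. Other Aβ fragments were measured by LC-MS/MS (LLOQ 30 pg/ml).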
# CSF Aβ peptides [7] = experiment: MAD study pharmacodynamic effects on CSF Aβ peptides; assay type: in vivo, human
# UGT1A1 = biological target: T2, UGT1A1 (Homo sapiens, UniProt P22309); experiment: UGT1A1 inhibition; assay type: biochemical
# T2 sequence (P22309 26-533): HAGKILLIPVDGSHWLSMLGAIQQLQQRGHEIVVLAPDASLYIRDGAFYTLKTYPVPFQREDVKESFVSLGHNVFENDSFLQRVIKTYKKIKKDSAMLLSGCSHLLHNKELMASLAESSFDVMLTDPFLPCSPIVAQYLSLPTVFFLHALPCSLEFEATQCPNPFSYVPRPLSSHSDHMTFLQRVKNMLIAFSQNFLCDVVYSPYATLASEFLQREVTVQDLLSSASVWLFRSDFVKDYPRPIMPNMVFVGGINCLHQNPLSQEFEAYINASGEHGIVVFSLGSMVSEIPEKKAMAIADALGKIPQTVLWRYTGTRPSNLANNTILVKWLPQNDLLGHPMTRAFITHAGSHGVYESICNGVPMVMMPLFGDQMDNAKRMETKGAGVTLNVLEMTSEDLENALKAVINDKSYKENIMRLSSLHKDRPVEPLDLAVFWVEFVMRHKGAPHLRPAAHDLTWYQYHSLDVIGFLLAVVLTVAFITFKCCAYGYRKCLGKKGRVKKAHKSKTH
# [8] = system: plasma Aβ40, Aβ42, and total Aβ; experiment: MAD study pharmacodynamic effects on plasma Aβ; assay type: in vivo, human
# Summary of the method: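 Healthy volunteers were dosed once daily at 50, 100 or 200 mg for up to 28 days. EDTA plasma was stored at −80°C. Aβ40 and Aβ42 were measured by Luminex duplex immunoassay (LLOQ 30 and 3 pg/ml) and total Aβ by MSD (LLOQ 50 pg/ml), in duplicate. Values are % change from baseline, analysed by repeated-measures ANCOVA.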
# CSF Aβ42 = experiment: Indirect-response simulation of CSF Aβ42 lowering from MAD exposure-response; parameters: species or system human; details: MAD exposure-response model, Fig. 3F
# [9] = SAD study CSF pharmacokinetics; assay type: in vivo, human
# Summary of the method: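 In panel 9, 15 healthy subjects received a single 900-mg dose or placebo (2:1) in the fasted state. CSF was drawn by lumbar cannulation at −1, 0, 2, 4, 6, 8, 12, 15, 18 and 24 h postdose, using polypropylene ware and a pump without a filter. Samples were stored at −80°C, and drug was measured by validated LC-MS/MS.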
# [10] = 50 mg, MAD panel 1, 50 mg once daily, day 1
# [11] = 50 mg, MAD panel 1, 50 mg once daily, day 14
# [12] = 50 mg, MAD panel 1, 50 mg once daily, day 28
# [13] = SAD panel 4, 2 hours after 40 mg famotidine
# [14] = both, 300 mg, SAD panel 4, 300 mg, fasted
# [15] = both, 900 mg, SAD panel 8, 900 mg, elderly
# T1 sequence (P08684 whole entry): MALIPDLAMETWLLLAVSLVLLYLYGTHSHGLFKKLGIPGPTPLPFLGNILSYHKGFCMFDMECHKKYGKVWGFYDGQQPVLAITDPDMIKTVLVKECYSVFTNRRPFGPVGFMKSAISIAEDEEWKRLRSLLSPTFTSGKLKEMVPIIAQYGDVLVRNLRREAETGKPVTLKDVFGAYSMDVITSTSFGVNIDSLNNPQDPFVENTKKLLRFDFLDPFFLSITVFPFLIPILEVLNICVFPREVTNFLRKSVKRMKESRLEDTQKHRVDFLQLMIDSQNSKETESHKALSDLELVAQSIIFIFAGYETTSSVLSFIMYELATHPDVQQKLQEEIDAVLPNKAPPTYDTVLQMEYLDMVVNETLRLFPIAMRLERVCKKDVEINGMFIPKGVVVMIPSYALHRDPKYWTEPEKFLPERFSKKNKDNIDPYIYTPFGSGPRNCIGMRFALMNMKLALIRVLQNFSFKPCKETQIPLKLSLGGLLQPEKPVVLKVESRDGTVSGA
smiles,measurement,setting,value
"CNc1nc(Nc2ccc(-n3cnc(C)n3)c(OC)c2)nc2c1CC[C@H]2c1ccc(F)cc1 [BMS-932481, (S)-7-(4-fluorophenyl)-N2-(3-methoxy-4-(3-methyl-1H-1,2,4-triazol-1-yl)phenyl)-N4-methyl-6,7-dihydro-5H-cyclopenta[d]pyrimidine-2,4-diamine]",Aβ42 and Aβ40 lowering in both the brain and CSF,[1],dose-dependent
same,metabolizing enzyme,CYP3A4 [2],primarily metabolized by CYP3A4
same,KI (inactivation),CYP3A4 [2]; human,82.5 µM
same,induction of CYP3A4 enzyme activity,CYP3A4 [2]; preclinical,weak inducer
same,steady state achieved,[3]; MAD 50- and 100-mg dose groups,≤ 14 days
same,dose proportionality of plasma exposure,[3]; MAD day 14,greater than dose proportionality
same,slope for AUCτ versus dose,"[3]; MAD day 14, 95% CI, 1.03–1.88, r^2 = 0.81",1.46
same,slope for Cmax versus dose,"[3]; MAD day 14, 95% CI, 1.06–1.67, r^2 = 0.9",1.36
same,dose proportionality of plasma exposure,"[3]; first dose (day 1) of multiple-dose administrations, 50 to 200 mg",dose proportional
same,half-life,[3]; 50 mg,24 h
same,concentration at 24 h,[3]; [10],47 ng/mL
same,concentration at 24 h,[3]; [11],204 ng/mL
same,concentration at 24 h,[3]; [12],165 ng/mL
same,Cmax,[3]; [10],134 ng/mL
same,Cmax,[3]; [11],323 ng/mL
same,Cmax,[3]; [12],293 ng/mL
same,half-life,[3]; 100 mg,29 h
same,concentration at 24 h,"[3]; 100 mg, MAD panel 2, 100 mg once daily, day 1",87 ng/mL
same,half-life,[3]; 200 mg,37 h
same,concentration at 24 h,"[3]; 200 mg, MAD panel 3, 200 mg once daily, day 1",220 ng/mL
same,accumulation after multiple dosing,[3]; multiple dosing,approximately 3 fold
same,changes in 4βHC levels,CYP3A4 [4],no significant changes
same,higher Cmax in elderly than normal healthy young,"[5]; 900 mg single dose, range 3.4–4.3",3.8 fold
same,Between-subjects variability,[5]; SAD,27%–83
same,increase of AUC with famotidine (change in gastric pH),[5]; [13],approximately 15%
same,increase of Cmax with famotidine (change in gastric pH),[5]; [13],60%
same,Cmax,"[5]; both, 10 mg, SAD panel 1, 10 mg single dose",11 ng/mL
same,Cmax,"[5]; both, 30 mg, SAD panel 2, 30 mg single dose",49 ng/mL
same,AUC(0-t),[5]; [14],8570 ng·h/mL
same,AUC(0-inf),[5]; [14],8750 ng·h/mL
same,Cmax,[5]; [14],325 ng/mL
same,half-life,"[5]; both, 300 mg, t1/2 Mean (S.D.), SAD panel 4, 300 mg, fasted",20 h
same,AUC(0-t),[5]; [15],134000 ng·h/mL
same,AUC(0-inf),[5]; [15],156000 ng·h/mL
same,Cmax,[5]; [15],2870 ng/mL
same,half-life,"[5]; both, mean terminal half-life, SAD, healthy young participants",16 to 32 h
same,AUC(0-t),"[5]; 900 mg, SAD panel 9, 900 mg",42600 ng·h/mL
same,Cmax,"[5]; 900 mg, SAD panel 9, 900 mg",876 ng/mL
same,half-life,"[5]; 900 mg, t1/2 Mean (S.D.), SAD panel 9, 900 mg",32 h
same,dose proportionality of plasma exposure,"[5]; single dose, 10 to 1200 mg, healthy young volunteers",dose proportional
same,effect on CSF Aβ39,CSF Aβ peptides [6],appeared to lower
same,"effect on shorter CSF fragments Aβ14, Aβ15, and Aβ34",CSF Aβ peptides [6],no effect
same,"degree of CSFAβ42 lowering, elderly versus young",CSF Aβ peptides [6]; largely due to higher exposures in elderly,greater in elderly than in young
same,effect on CSF APL1β28 fragment,CSF Aβ peptides [7]; MAD,No effects
same,effect on CSF Aβ14 fragment,CSF Aβ peptides [7]; MAD,No effects
same,"Mean decrease in CSF Aβ40, change from baseline","CSF Aβ peptides [7]; MAD 50 mg, day 28",−36%
same,"Mean decrease in CSF Aβ42, change from baseline","CSF Aβ peptides [7]; MAD 50 mg, day 28",−38%
same,"increase of CSF Aβ37, of baseline","CSF Aβ peptides [7]; MAD 50 mg, day 28",292%
same,"Mean decrease in CSF Aβ40, change from baseline","CSF Aβ peptides [7]; MAD 100 mg, day 28",−44%
same,"Mean decrease in CSF Aβ42, change from baseline","CSF Aβ peptides [7]; MAD 100 mg, day 28",−46%
same,"increase of CSF Aβ37, of baseline","CSF Aβ peptides [7]; MAD 100 mg, day 28",518%
same,"increase of CSF Aβ37, of baseline","CSF Aβ peptides [7]; MAD 200 mg, 48, 72 or 96 hours after last dose",484%–545
same,CSF Aβ40 and Aβ42 levels four days after the last day of dosing,"CSF Aβ peptides [7]; MAD 200 mg, 96 hours after last dose",still significantly reduced
same,increase of CSF Aβ38,"CSF Aβ peptides [7]; MAD, 50 mg",20%
same,increase of CSF Aβ38,"CSF Aβ peptides [7]; MAD, 100 mg",69%
same,increase of CSF Aβ38,"CSF Aβ peptides [7]; MAD, 200 mg",68%
same,CSF Aβ42/CSF Aβ40 ratio,"CSF Aβ peptides [7]; MAD, especially at the 200-mg dose",Trends in lowering
same,effect on CSF AB17,CSF Aβ peptides [7]; SAD and MAD (Supplemental Figs. 4C and 5F),slight increases
same,effect on total Aβ in CSF,CSF Aβ peptides [7]; at higher dose levels,modest decreases
same,pIC50,UGT1A1,5.87
same,decrease of plasma Aβ40 levels,"[8]; MAD 50-mg dose, up to",40%–50
same,plasma Aβ42 during the dosing period,[8]; MAD 100- and 200-mg cohorts,below the limit of quantitation
same,reduction of plasma Aβ42 levels,"[8]; MAD 200-mg cohort, day 35 (11 days after the last dose)",46%
same,change in plasma total Aβ,[8]; multiple dose cohorts,No changes
same,effect on plasma Aβ42 and Aβ40,[8]; multiple-dose administrations,dose-dependently decreased
same,decrease of CSF Aβ42 levels within exposures free of liver toxicity findings,CSF Aβ42,≤ 25%
same,Tmax Median (Minimum–Maximum),"[9]; SAD panel 9, 900 mg",6 (4–18) h
same,AUC(0-t),"[9]; human, oral, 900 mg",97 ng·h/mL
same,Cmax,"[9]; human, oral, 900 mg",6.5 ng/mL
same,Kp,"[9]; human, oral, 900 mg",< 0.01
same,Tmax,"[9]; human, oral, 900 mg",6 h
